Test results: PMC9283305 (Nitric oxide : biology and chemistry, 2022)
Like-named read-outs stand apart in the source and are kept apart here. One block for each compound: values may come before it.

What was measured:
[1] = cited from earlier work
H81Q [2] = molecular target: T1, H81Q (Homo sapiens, UniProt Q8WWM9, H81Q); assay: UV-Vis difference spectroscopy titration of ferric cytoglobin; type: binding; details: SD, n = 3
Procedure, shortened: (§1)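 Sodium oleate stocks (50 mM in water, −20 °C) were diluted in buffer before use. Ferric globin (5–15 μM) in 100 mM sodium phosphate, pH 7.4, 25 °C was titrated with 200 μM–5 mM stocks to about 60–1500 μM oleate. The max–min difference-spectrum amplitude was plotted against oleate, and KD came from a 1:1 quadratic fit. At least triplicate, with ≥2 protein batches; mean ± SD.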

L108Q = L108Q (Homo sapiens, UniProt Q8WWM9, L108Q); assay: as above; type: binding; details: SD, n = 3
Procedure, shortened: as §1

H81A [3] = molecular target: T2, H81A (Homo sapiens, UniProt Q8WWM9, H81A); assay: as above; type: binding; details: SD, n = 3
Procedure, shortened: as §1

H81W [4] = molecular target: T3, H81W (Homo sapiens, UniProt Q8WWM9, H81W); assay: as above; type: binding; details: SD, n = 3
Procedure, shortened: as §1

T91D = T91D (Homo sapiens, UniProt Q8WWM9, T91D); assay: as above; type: binding; details: SD, n = 3
Procedure, shortened: as §1

H81L [5] = molecular target: T4, H81L (Homo sapiens, UniProt Q8WWM9, H81L); assay: as above; type: binding; details: SD, n = 3
Procedure, shortened: as §1

V105Y = V105Y (Homo sapiens, UniProt Q8WWM9, V105Y); assay: as above; type: binding; details: SD, n = 3
Procedure, shortened: as §1

R84E = R84E (Homo sapiens, UniProt Q8WWM9, R84E); assay: as above; type: binding; details: SD, n = 3
Procedure, shortened: as §1

K116E [6] = molecular target: T5, K116E (Homo sapiens, UniProt Q8WWM9, K116E); assay: as above; type: binding; details: SD, n = 3
Procedure, shortened: as §1

H81A [7] = molecular target: T2, H81A; assay: UV-Vis difference spectroscopy titration of ferric cytoglobin; type: binding; details: SD, n = 3; remark: listed apart in the source
Procedure, shortened: (§2)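 Ferric globin (5–15 μM) was titrated with imidazole stocks (1–100 mM) to about 100–15000 μM final. Buffer was 100 mM sodium phosphate, pH 7.4, at 25 °C. UV-Vis difference spectra were taken, and the max–min absorbance difference was plotted against ligand. KD came from a 1:1 quadratic binding fit. At least triplicate, with ≥2 protein batches; mean ± SD.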

H81W [8] = molecular target: T3, H81W; assay: as above; type: binding; details: SD, n = 3; remark: listed apart in the source
Procedure, shortened: as §2

H81L [9] = molecular target: T4, H81L; assay: as above; type: binding; details: SD, n = 3; remark: listed apart in the source
Procedure, shortened: as §2

H81Q [10] = molecular target: T1, H81Q; assay: as above; type: binding; details: SD, n = 3; remark: listed apart in the source
Procedure, shortened: as §2

Wild-type Cygb [11] = molecular target: T6, Wild-type Cygb (Homo sapiens, UniProt Q8WWM9); assay: as above; type: binding; details: SD, n = 3
Procedure, shortened: as §2

H81Q [12] = molecular target: T1, H81Q; assay: UV-Vis difference spectroscopy titration of ferric cytoglobin; type: binding; details: SD, n = 3; remark: listed apart in the source
H81L [13] = molecular target: T4, H81L; assay: as above; type: binding; details: SD, n = 3; remark: listed apart in the source
K116E [14] = molecular target: T5, K116E; assay: as above; type: binding; details: SD, n = 3; remark: listed apart in the source
Wild-type Cygb [15] = molecular target: T6, Wild-type Cygb; assay: as above; type: binding; details: SD, n = 3; remark: listed apart in the source
H81W [16] = molecular target: T3, H81W; assay: as above; type: binding; details: SD, n = 3; remark: listed apart in the source
H81A [17] = molecular target: T2, H81A; assay: as above; type: binding; details: SD, n = 3; remark: listed apart in the source
[18] = 37°C, 100 mM sodium phosphate, pH 7.4

T2 sequence (Q8WWM9 whole entry H81A): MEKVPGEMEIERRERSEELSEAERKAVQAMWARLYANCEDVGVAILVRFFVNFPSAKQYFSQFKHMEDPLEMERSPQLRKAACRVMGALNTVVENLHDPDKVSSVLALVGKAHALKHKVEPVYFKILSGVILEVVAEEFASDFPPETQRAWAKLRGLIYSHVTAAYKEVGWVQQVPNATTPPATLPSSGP
T4 sequence (Q8WWM9 whole entry H81L): as the sequence (Q8WWM9 whole entry H81A) above, with A81L counted along it
T1 sequence (Q8WWM9 whole entry H81Q): as the sequence (Q8WWM9 whole entry H81A) above, with A81Q counted along it
T3 sequence (Q8WWM9 whole entry H81W): as the sequence (Q8WWM9 whole entry H81A) above, with A81W counted along it
T6 sequence (Q8WWM9 whole entry): as the sequence (Q8WWM9 whole entry H81A) above, with A81H counted along it
T5 sequence (Q8WWM9 whole entry K116E): as the sequence (Q8WWM9 whole entry H81A) above, with A81H, K116E counted along it
Sequence of L108Q (Q8WWM9 whole entry L108Q): as the sequence (Q8WWM9 whole entry H81A) above, with A81H, L108Q counted along it
Sequence of V105Y (Q8WWM9 whole entry V105Y): as the sequence (Q8WWM9 whole entry H81A) above, with A81H, V105Y counted along it
Sequence of R84E (Q8WWM9 whole entry R84E): as the sequence (Q8WWM9 whole entry H81A) above, with A81H, R84E counted along it
Sequence of T91D (Q8WWM9 whole entry T91D): as the sequence (Q8WWM9 whole entry H81A) above, with A81H, T91D counted along it

Compound: Myoglobin F43H: myoglobin mutant with histidine instead of Phe43(CD1) [reference compound]
Nitrite reductase reaction rate constant ([1]; Mb values determined at 25°C): 1.4 ± 0.1^c M^−1s^−1

Compound: Myoglobin H64A: myoglobin distal histidine His64 to Ala mutant [reference compound]
Nitrite reductase reaction rate constant ([1]; Mb values determined at 25°C): 1.8 ± 0.3^b M^−1s^−1

Kd (H81Q [2]): 46 ± 8 µM | Kd (L108Q): 14 ± 3 µM | Kd (H81A [3]): 24 ± 2 µM | Kd (H81W [4]): 32 ± 10 µM | Kd (T91D): 5.7 ± 1.4 µM | Kd (H81L [5]): 36 ± 13 µM | Kd (V105Y): 4.8 ± 3.2 µM | Kd (R84E): 170 ± 90 µM | Kd (K116E [6]): 62 ± 23 µM
Compound: CCCCCCCC/C=C\CCCCCCCC(=O)O [Oleic acid, oleic acid (18:1 cis-9), added as sodium oleate]

Compound: Hemoglobin T-State: hemoglobin in the T-state [reference compound]
Nitrite reductase reaction rate constant [1, 18]: 0.12^a M^−1s^−1

Compound: Myoglobin Wild-type: wild-type myoglobin [reference compound]
Nitrite reductase reaction rate constant ([1]; Mb values determined at 25°C): 5.6 ± 0.6^b M^−1s^−1

Compound: Myoglobin F43H/H64A: myoglobin double mutant Phe43(CD1) to His and His64 to Ala [reference compound]
Nitrite reductase reaction rate constant ([1]; Mb values determined at 25°C): 49.8 ± 1.5^c M^−1s^−1

Compound: c1c[nH]cn1 [Imidazole, imidazole]
Kd (H81A [7]): 10.6 ± 6.2 µM | Kd (H81W [8]): 7.3 ± 0.9 µM | Kd (H81L [9]): 23.5 ± 4.4 µM | Kd (H81Q [10]): 15.3 ± 11 µM | Kd (Wild-type Cygb [11]): 820 ± 150 µM

Kd (H81Q [12]): 250 ± 10 µM | Kd (H81L [13]): 950 ± 80 µM | Kd (K116E [14]): 185 ± 13 mM | Kd (Wild-type Cygb [15]): 1.59 ± 0.74 mM | Kd (H81W [16]): 140 ± 10 µM | Kd (H81A [17]): 1.52 ± 0.89 mM
Compound: CCCCCCCC(=O)O [Octanoic acid, octanoic acid, added as sodium octanoate]

Compound: Hemoglobin R-State: hemoglobin in the R-state [reference compound]
Nitrite reductase reaction rate constant [1, 18]: 6.0^a M^−1s^−1
